In paper PMC7854449 (Advances in Therapy, 2020):

What was measured:
[1] = Multiple-dose pharmacokinetics of OW s.c. semaglutide, plasma, LC-MS/MS; assay type: in vivo, healthy Chinese subjects
Method in brief: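 Healthy Chinese adults (18–55 y, BMI 20.0–24.9 kg/m2) got s.c. abdominal injections weekly for 13 weeks, starting at 0.25 mg and escalating every 4 weeks to 0.5 or 1.0 mg. Plasma was sampled frequently after the first and last doses, plus pre-dose in weeks 4, 8 and 11, and assayed by LC–MS/MS. Values below LLOQ were imputed. Non-compartmental linear trapezoidal AUC0–168 h used actual times. Ratios came from a log-scale linear model (dose group fixed) with 95% CI. Racc,DC = (AUCSS/last dose)/(AUCSD/0.25 mg).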

[2] = Safety and tolerability: treatment-emergent adverse events; assay type: in vivo, healthy Chinese subjects; settings: 13 weeks; for AEs leading to withdrawal, % (proportion of subjects) / AEs leading to withdrawal, E (number of events) / AEs leading to withdrawal, N (number of subjects) / AEs, % (proportion of subjects) / AEs, E (number of events) / AEs, N (number of subjects) / AEs, outcome not recovered/not resolved, % (proportion of subjects) / AEs, outcome not recovered/not resolved, E (number of events) / AEs, outcome not recovered/not resolved, N (number of subjects) / AEs, outcome recovered/resolved, % (proportion of subjects) / AEs, outcome recovered/resolved, E (number of events) / AEs, outcome recovered/resolved, N (number of subjects) / AEs, outcome recovering/resolving, % (proportion of subjects) / AEs, outcome recovering/resolving, E (number of events) / AEs, outcome recovering/resolving, N (number of subjects) / AEs, severity mild, % (proportion of subjects) / AEs, severity mild, E (number of events) / AEs, severity mild, N (number of subjects) / AEs, severity moderate, % (proportion of subjects) / AEs, severity moderate, E (number of events) / AEs, severity moderate, N (number of subjects) / AEs, severity severe, % (proportion of subjects) / AEs, severity severe, E (number of events) / AEs, severity severe, N (number of subjects) / Serious AEs, % (proportion of subjects) / Serious AEs, E (number of events) / Serious AEs, N (number of subjects): 12 subjects
Method in brief: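 This was a single-centre, randomised trial in 36 healthy Chinese adults, 12 per arm, double-blind within dose level, with placebo arms pooled. Test compound or matching placebo was injected s.c. in the abdomen once weekly for 13 weeks, escalating every 4 weeks to 0.5 or 1.0 mg. Treatment-emergent AEs were untoward occurrences after the first dose and before the follow-up visit, counted as subjects and events.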

[3] = cited from earlier work

CC[C@H](C)[C@H](NC(=O)[C@H](Cc1ccccc1)NC(=O)[C@H](CCC(=O)O)NC(=O)[C@H](CCCCNC(=O)COCCOCCNC(=O)COCCOCCNC(=O)CC[C@H](NC(=O)CCCCCCCCCCCCCCCCC(=O)O)C(=O)O)NC(=O)[C@H](C)NC(=O)[C@H](C)NC(=O)[C@H](CCC(N)=O)NC(=O)CNC(=O)[C@H](CCC(=O)O)NC(=O)[C@H](CC(C)C)NC(=O)[C@H](Cc1ccc(O)cc1)NC(=O)[C@H](CO)NC(=O)[C@H](CO)NC(=O)[C@@H](NC(=O)[C@H](CC(=O)O)NC(=O)[C@H](CO)NC(=O)[C@@H](NC(=O)[C@H](Cc1ccccc1)NC(=O)[C@@H](NC(=O)CNC(=O)[C@H](CCC(=O)O)NC(=O)C(C)(C)NC(=O)[C@@H](N)Cc1cnc[nH]1)[C@@H](C)O)[C@@H](C)O)C(C)C)C(=O)N[C@@H](C)C(=O)N[C@@H](Cc1c[nH]c2ccccc12)C(=O)N[C@@H](CC(C)C)C(=O)N[C@H](C(=O)N[C@@H](CCCNC(=N)N)C(=O)NCC(=O)N[C@@H](CCCNC(=N)N)C(=O)NCC(=O)O)C(C)C [semaglutide, Semaglutide]
Racc,DC (dose-corrected accumulation ratio) ([1]; OW s.c. dosing, both dose groups): approximately 2 | treatment ratio (1.0 mg/0.5 mg) for Cmax,SS ([1]; [95% CI], dose proportionality): 1.94 [1.74; 2.16] | treatment ratio (1.0 mg/0.5 mg) for AUC0–168 h,SS ([1]; linear normal model on log-transformed values, [95% CI], dose proportionality): 1.99 [1.78; 2.23] | AEs leading to withdrawal, % (proportion of subjects) ([2]; OW s.c. 0.5 mg): 0% | AEs leading to withdrawal, E (number of events) ([2]; OW s.c. 0.5 mg): 0 | AEs leading to withdrawal, N (number of subjects) ([2]; OW s.c. 0.5 mg): 0 | AEs, % (proportion of subjects) ([2]; OW s.c. 0.5 mg): 83% | AEs, E (number of events) ([2]; OW s.c. 0.5 mg): 44 | AEs, N (number of subjects) ([2]; OW s.c. 0.5 mg): 10 | AEs, outcome not recovered/not resolved, % (proportion of subjects) ([2]; OW s.c. 0.5 mg): 0% | AEs, outcome not recovered/not resolved, E (number of events) ([2]; OW s.c. 0.5 mg): 0 | AEs, outcome not recovered/not resolved, N (number of subjects) ([2]; OW s.c. 0.5 mg): 0 | AEs, outcome recovered/resolved, % (proportion of subjects) ([2]; OW s.c. 0.5 mg): 83% | AEs, outcome recovered/resolved, E (number of events) ([2]; OW s.c. 0.5 mg): 44 | AEs, outcome recovered/resolved, N (number of subjects) ([2]; OW s.c. 0.5 mg): 10 | AEs, outcome recovering/resolving, % (proportion of subjects) ([2]; OW s.c. 0.5 mg): 0% | AEs, outcome recovering/resolving, E (number of events) ([2]; OW s.c. 0.5 mg): 0 | AEs, outcome recovering/resolving, N (number of subjects) ([2]; OW s.c. 0.5 mg): 0 | AEs, severity mild, % (proportion of subjects) ([2]; OW s.c. 0.5 mg): 83% | AEs, severity mild, E (number of events) ([2]; OW s.c. 0.5 mg): 44 | AEs, severity mild, N (number of subjects) ([2]; OW s.c. 0.5 mg): 10 | AEs, severity moderate, % (proportion of subjects) ([2]; OW s.c. 0.5 mg): 0% | AEs, severity moderate, E (number of events) ([2]; OW s.c. 0.5 mg): 0 | AEs, severity moderate, N (number of subjects) ([2]; OW s.c. 0.5 mg): 0 | AEs, severity severe, % (proportion of subjects) ([2]; OW s.c. 0.5 mg): 0% | AEs, severity severe, E (number of events) ([2]; OW s.c. 0.5 mg): 0 | AEs, severity severe, N (number of subjects) ([2]; OW s.c. 0.5 mg): 0 | Serious AEs, % (proportion of subjects) ([2]; OW s.c. 0.5 mg): 0% | Serious AEs, E (number of events) ([2]; OW s.c. 0.5 mg): 0 | Serious AEs, N (number of subjects) ([2]; OW s.c. 0.5 mg): 0 | AEs leading to withdrawal, % (proportion of subjects) ([2]; OW s.c. 1.0 mg): 0% | AEs leading to withdrawal, E (number of events) ([2]; OW s.c. 1.0 mg): 0 | AEs leading to withdrawal, N (number of subjects) ([2]; OW s.c. 1.0 mg): 0 | AEs, % (proportion of subjects) ([2]; OW s.c. 1.0 mg): 92% | AEs, E (number of events) ([2]; OW s.c. 1.0 mg): 58 | AEs, N (number of subjects) ([2]; OW s.c. 1.0 mg): 11 | AEs, outcome not recovered/not resolved, % (proportion of subjects) ([2]; OW s.c. 1.0 mg): 0% | AEs, outcome not recovered/not resolved, E (number of events) ([2]; OW s.c. 1.0 mg): 0 | AEs, outcome not recovered/not resolved, N (number of subjects) ([2]; OW s.c. 1.0 mg): 0 | AEs, outcome recovered/resolved, % (proportion of subjects) ([2]; OW s.c. 1.0 mg): 92% | AEs, outcome recovered/resolved, E (number of events) ([2]; OW s.c. 1.0 mg): 57 | AEs, outcome recovered/resolved, N (number of subjects) ([2]; OW s.c. 1.0 mg): 11 | AEs, outcome recovering/resolving, % (proportion of subjects) ([2]; OW s.c. 1.0 mg): 8% | AEs, outcome recovering/resolving, E (number of events) ([2]; OW s.c. 1.0 mg): 1 | AEs, outcome recovering/resolving, N (number of subjects) ([2]; OW s.c. 1.0 mg): 1 | AEs, severity mild, % (proportion of subjects) ([2]; OW s.c. 1.0 mg): 92% | AEs, severity mild, E (number of events) ([2]; OW s.c. 1.0 mg): 57 | AEs, severity mild, N (number of subjects) ([2]; OW s.c. 1.0 mg): 11 | AEs, severity moderate, % (proportion of subjects) ([2]; OW s.c. 1.0 mg): 8% | AEs, severity moderate, E (number of events) ([2]; OW s.c. 1.0 mg): 1 | AEs, severity moderate, N (number of subjects) ([2]; OW s.c. 1.0 mg): 1 | AEs, severity severe, % (proportion of subjects) ([2]; OW s.c. 1.0 mg): 0% | AEs, severity severe, E (number of events) ([2]; OW s.c. 1.0 mg): 0 | AEs, severity severe, N (number of subjects) ([2]; OW s.c. 1.0 mg): 0 | Serious AEs, % (proportion of subjects) ([2]; OW s.c. 1.0 mg): 0% | Serious AEs, E (number of events) ([2]; OW s.c. 1.0 mg): 0 | Serious AEs, N (number of subjects) ([2]; OW s.c. 1.0 mg): 0 | severity of gastrointestinal adverse events ([2]; OW s.c. 0.5 and 1.0 mg, none led to treatment discontinuation): mild | deaths ([2]; whole trial, OW s.c. 0.5 and 1.0 mg): no deaths | half-life (t½) [3]: ≈ 1 week
